Rows were chosen to be rich in hits. Some 2.4% of all compounds tested hit in one or more screens of this group.
ERAP1 HTS inh = ERAP1 (human) enzyme inhibition; Q9NZ08; recombinant ERAP1, Leu-AMC fluorescence, 60 min; inhibition, % at 10.7 µM; actives 0.15% (n = 340,000);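 active = mean replicate inhibition of at least 30%, or all replicates individually reaching that 30% level; inactive = mean below 30% and not every replicate reaching it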;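 note: 0% = neutral control wells and 100% = L-leucinethiol positive control wells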
Target sequence (Q9NZ08 whole entry, looked up): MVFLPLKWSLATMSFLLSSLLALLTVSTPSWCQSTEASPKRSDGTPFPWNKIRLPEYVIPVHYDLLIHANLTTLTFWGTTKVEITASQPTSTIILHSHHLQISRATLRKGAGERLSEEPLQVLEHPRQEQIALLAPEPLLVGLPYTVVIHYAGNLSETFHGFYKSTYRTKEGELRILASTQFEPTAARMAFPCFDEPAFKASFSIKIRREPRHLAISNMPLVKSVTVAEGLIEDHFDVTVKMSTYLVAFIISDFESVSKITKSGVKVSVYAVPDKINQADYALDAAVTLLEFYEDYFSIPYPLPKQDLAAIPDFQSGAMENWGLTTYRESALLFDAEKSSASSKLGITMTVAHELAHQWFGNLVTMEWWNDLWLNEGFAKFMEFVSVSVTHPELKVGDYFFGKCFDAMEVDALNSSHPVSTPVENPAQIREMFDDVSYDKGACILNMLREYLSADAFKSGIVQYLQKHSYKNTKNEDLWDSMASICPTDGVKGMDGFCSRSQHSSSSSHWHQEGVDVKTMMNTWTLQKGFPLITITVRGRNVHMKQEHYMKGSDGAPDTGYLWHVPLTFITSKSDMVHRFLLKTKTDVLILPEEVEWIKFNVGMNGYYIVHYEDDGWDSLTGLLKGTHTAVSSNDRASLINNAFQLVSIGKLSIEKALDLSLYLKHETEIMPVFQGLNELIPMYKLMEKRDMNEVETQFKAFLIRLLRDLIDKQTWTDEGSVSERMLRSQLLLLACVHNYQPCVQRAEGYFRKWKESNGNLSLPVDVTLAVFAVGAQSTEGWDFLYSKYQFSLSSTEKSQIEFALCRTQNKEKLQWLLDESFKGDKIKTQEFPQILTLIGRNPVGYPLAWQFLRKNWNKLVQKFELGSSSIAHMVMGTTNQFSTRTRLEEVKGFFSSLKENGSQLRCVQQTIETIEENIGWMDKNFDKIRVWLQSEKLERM
ARNT-TACC3 inh = ARNT/TACC3 interaction disruption. Q9Y6A5. AlphaScreen His-ARNT PAS-B/GST-TACC3 binding, luminescence; TACC3 fragment carries E629A point mutation. inhibition, % at 9.99 µM. actives 0.66% (n = 390,000). AID 623870;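 active = mean inhibition of replicates at least 50% and at least half of replicates each reaching 50%; inconclusive = half or more replicates reach 50% but mean below 50%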;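 note: 0% = complete ARNT plus TACC3 wells and 100% = ARNT alone without TACC3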
rRNA inh HTS = inhibitors of bacterial rRNA selective over humanized ribosomes | GFP signal change (wild-type ribosome), % (test concentration not listed) | E. coli WT GFP vs humanized-ribosome RFP mutants, fluorescence, 24 h; stronger effect = lower value; DMSO median 0, no signal -100 | actives 1.6% (n = 350,000);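 active = significant combined selectivity score with lowered wild-type GFP, culture density cut under 30%, mutant RFP and density less affected; inactive = any of these conditions unmet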
CASP6 VEID inh = caspase-6 (human) enzyme inhibition; purified caspase-6, Z-VEID-R110 cleavage fluorescence; actives 0.53% (n = 350,000); inhibition, % at 12.5 µM; AID 686996; P55212;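 active = mean inhibition across replicates at least about 35%, with every replicate also reaching that limit, limit read from the data; inconclusive = only one of the two criteria met; inactive = neither criterion met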;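 note: 0% = median of neutral control wells and 100% = no fluorescence left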
S100A4 MyoIIA = inhibitors of human S100A4 binding to myosin IIA peptide; AID 652163; actives 0.14% (n = 360,000); P26447; S100A4/TAMRA-MyoIIA peptide fluorescence polarization; inhibition, % at 10.7 µM;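 active = mean inhibition of at least 70% across replicates, with every replicate also reaching that level; inconclusive = mean inhibition reaches 70% but some replicates fall short; inactive = mean inhibition below 70%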
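System – human S100A4 monomer protein, biochemical binding assay · Buffer or medium – Calcium-containing HEPES buffer, pH 7.2 · Timing – 5 min between mix addition and reading · Also added – TAMRA-labelled myosin IIA heavy-chain peptide probe, 5 nM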
PGC1a acetyl inh = PGC1a acetylation modulation, inhibitor mode. AID 651687. U2OS PGC1a acetylation, AlphaScreen anti-acetyl-lysine; with virally co-expressed GCN5 acetyltransferase. actives 0.17% (n = 350,000). inhibition, % at 15.6 µM;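 active = every replicate shows inhibition of at least 40%; inconclusive = mean inhibition at least 40% but some replicate below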;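 note: 0% = neutral control wells and 100% = positive control wells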
An asterisk follows results filed as active; ? = inconclusive; · = not tested or not shown.

SMILES	ERAP1 HTS inh	ARNT-TACC3 inh	rRNA inh HTS	CASP6 VEID inh	S100A4 MyoIIA	PGC1a acetyl inh
COc1cccc(NC(=O)N2CC(=O)N3[C@H](C2)[C@@H](c2ccc(C4=CCCC4)cc2)[C@@H]3CO)c1	-1.9	·	-12.5	0.0	-11.7	1.7
CCN(CC)CCCNC(=S)N1CCN(c2nc(-c3ccccc3)cs2)CC1	8.6	13.2	-21.8*	-17.5	21.6	-1.2
CCCCOc1ccc(/C=C(\C(=O)O)c2ccc(S(=O)(=O)N3CCCC3)s2)cc1	5.8	1.1	-10.1	9.0	2.1	7.1
CC(NC(=O)Cc1ccccc1)c1ccccc1 (stereo unspecified)	1.2	-4.5	1.2	-2.5	-1.8	·
CC(=O)Nc1ccc(NC(=O)c2c(C)nc3ccccn23)cc1	·	4.1	·	·	·	-6.1
Cc1ccccc1NC(=O)CN1C(=O)S/C(=C\c2ccc(-c3cc(C(=O)O)ccc3C)o2)C1=O	-2.7	-2.5	-4.7	0.4	11.4	-9.8
Cc1nnn(C23CC4CC(CC(CC(=O)Nc5ccc(C)c(C)c5)(C4)C2)C3)n1	-3.9	0.1	-18.6*	-3.3	26.2	·
O=C(Cn1cnc([N+](=O)[O-])n1)c1ccc(O)c(O)c1	4.5	7.3	4.4	42.6*	-15.1	·
Cc1ccc(-c2csc(NS(=O)(=O)c3cccc(F)c3)n2)o1	3.9	3.9	14.1	40.7*	-3.8	17.5
Nc1nc(Nc2ccccc2)nc(NCc2ccccc2)c1[N+](=O)[O-]	-1.3	0.6	-15.0*	7.7	-5.2	·
Cc1ccc2c(c1)Sc1c(ccc3ccccc13)N2	-1.1	10.2	-27.0*	-0.8	-6.2	-14.0
CCNC(=O)Nc1ccc2c(c1)C(=O)N(C)[C@H]1CC[C@@H](CC(=O)NCC3CCCCC3)O[C@@H]1CO2	1.0	-0.4	1.5	3.7	-12.3	-2.7
CC[C@H]1CC=CC[C@H](C)Oc2ccccc2C(=O)N(C)[C@H](C(C)C)C(=O)N1 (mixture of isomers)	·	·	0.3	·	·	·
C[C@@H]1CN([C@@H](C)CO)C(=O)c2cccc(NC(=O)c3cnccn3)c2O[C@H]1CN(C)C(=O)NC1CCCCC1	5.1	-3.3	1.6	-0.7	-3.6	15.5
O=C(O)C1CC(=O)N(Cc2ccccc2)C1 (stereo unspecified)	·	-9.9	·	·	·	·
CCc1ccc2c(c1)C(c1ccc(N3CCOCC3)cc1)=NNC(c1ccncc1)=N2	-1.1	2.2	-17.8*	-1.4	-23.3	·
Cc1ccccc1C(=O)Nc1c(C(=O)N(CCN(C)C)Cc2ccco2)oc2ccccc12	0.1	1.8	0.3	-2.2	2.2	·
O=C(O)c1ccc(-c2ccc(/C=c3/sc4nc5ccccc5n4c3=O)o2)cc1Cl	4.9	·	7.9	57.9*	32.5	·
CC(=O)Nc1cccc(NC(=O)c2cc([N+](=O)[O-])ccc2N2CCCCC2)c1	0.8	7.5	·	35.7*	-1.3	0.0
COc1cc(/C=C/C(=O)c2ccccc2O)cc(OC)c1OC	0.9	-14.6	-16.9*	-4.2	-0.7	9.5
CCC(=O)NNC(=S)NC(=O)c1ccc(C)cc1	3.2	37.8	-48.9	-3.1	1.9	·
O=C(CCN1CCCCC1)N[C@H]1CC[C@H](CCNC(=O)c2cc(Cl)cc(Cl)c2)O[C@@H]1CO	-1.5	-0.2	-0.9	-2.1	-22.6	2.9
Cc1ccc(-n2ncc3c(SCc4ccccn4)ncnc32)c(C)c1	-1.1	0.2	-15.6*	·	-4.1	·
CCOc1cccc(-c2c(C(=O)N/N=C(\C)c3ccccn3)nnn2-c2nonc2N)c1	3.8	91.8*	-25.9	8.7	-0.4	13.9
O=C(Nc1nnc(S(=O)(=O)Cc2ccc(F)cc2)s1)c1ccccc1F	1.0	32.0	-40.0*	0.8	-2.1	2.3
Cc1ccccc1Nc1c(-c2ccccn2)nc2ccccn12	1.7	59.3*	-53.7*	-0.4	0.1	2.9
COc1ccccc1N1CCN(Cc2cc(Br)c(O)c3ncccc23)CC1	10.7	·	-25.8	4.6	3.7	21.0
COc1ccccc1-c1ccc2c(c1)O[C@H](CN(C)CC1CC1)[C@H](C)CN([C@@H](C)CO)S2(=O)=O	·	·	3.1	·	·	-11.2
Cc1ccc(S(=O)(=O)N2CCCCC2)cc1NC(=O)C1CC(=O)N(Cc2ccccc2)C1 (stereo unspecified)	·	-2.6	·	·	·	6.7

Screening data from PubChem.
